Assay outcomes as filed in PubChem.
Rad51 HR inh – Rad51 (human) homologous recombination inhibition. hRad51 DNA strand exchange, fluorescence dequenching. Q06609. inhibition, % at 10 µM. actives 0.085% (n = 200,000);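 active means inhibition above 40% at the single screening dose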
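material = hRad51 filaments on single-stranded DNA | timing = filaments 15 min 37 °C, then compound 30 min | signal = FRET fluorescence dequenching, excitation 485 nm, emission 520 nm | benchmarks = control wells and blank wells on each plate | evaluation = percent inhibition relative to plate controls and blanks | compound = 10 µM final, single point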
PMI activator – activators of human phosphomannose isomerase | P34949 | AID 1214 | activation factor at 20 µM | purified human PMI, coupled resazurin fluorescence, 20 min; stronger effect = higher value; 1 = vehicle control, 0 substrate-free wells | actives 0.005% (n = 190,000);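 active means activation factor of 2 or more at 20 µM, relative to plate controls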
Target sequence (P34949 whole entry, looked up): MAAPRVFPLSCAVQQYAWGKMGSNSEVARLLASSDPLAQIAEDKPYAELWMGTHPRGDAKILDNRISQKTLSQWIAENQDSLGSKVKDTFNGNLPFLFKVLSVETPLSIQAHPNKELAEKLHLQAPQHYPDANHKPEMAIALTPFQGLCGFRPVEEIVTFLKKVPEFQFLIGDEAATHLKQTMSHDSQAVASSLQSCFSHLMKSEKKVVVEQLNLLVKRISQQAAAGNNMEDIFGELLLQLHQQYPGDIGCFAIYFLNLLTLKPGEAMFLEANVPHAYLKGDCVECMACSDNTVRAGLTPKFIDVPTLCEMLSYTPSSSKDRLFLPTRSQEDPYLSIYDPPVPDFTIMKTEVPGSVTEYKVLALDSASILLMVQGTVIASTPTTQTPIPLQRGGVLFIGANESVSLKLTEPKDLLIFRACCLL
PMI act satM6P – increases human PMI activity with near-saturating mannose 6-phosphate; actives 0.34% (n = 190,000); P34949; AID 1216; activation factor at 20 µM; coupled PMI enzyme assay, resazurin fluorescence, 20 min; stronger effect = higher value; 1 = untreated enzyme, 0 = substrate-free blank;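 active means activation factor of 2 or more at 20 µM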
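Test system – human PMI in coupled enzyme assay · Timing – 20 min incubation at room temperature · Detection – Diaphorase-driven resazurin-to-resorufin fluorescence, excitation 544, emission 590 nm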
Lmaj promast – Leishmania major promastigote growth inhibition. actives 9% (n = 200,000). AID 1063. inhibition, % at 10 µM. Leishmania major promastigotes, resazurin fluorescence viability; in the data active means inhibition above about 50%;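 further: promastigotes grown with compound for 44 hours at 28 °C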
m-calpain inh – inhibitors of pig calpain II; purified calpain II, fluorogenic peptide substrate, 30 min; inhibition, % at 16 µM; actives 0.37% (n = 220,000);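 active means inhibition above about 50%, limit read from the data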
WT yeast gro inh – growth inhibition of WT yeast, mitochondrial fusion screen | mitochondrial fusion phenotypic screen, WT strain | inhibition, % at 10 µM | actives 2.1% (n = 190,000) | AID 1362; in the data active means inhibition above about 58%; tested in S. cerevisiae
A number is an active result; – = inactive; · = not tested or not shown. In the library only some 9.8% were active in any assay of this set; here they are far more common.

SMILES	Rad51 HR inh	PMI activator	PMI act satM6P	Lmaj promast	m-calpain inh	WT yeast gro inh
Nc1nnc(SCC(=O)c2ccc([N+](=O)[O-])cc2)s1	–	–	–	84	–	–
Cc1cccc(-n2cc(CN(C)Cc3nccn3C)c(-c3cccc(F)c3)n2)c1	–	–	–	–	–	–
COc1ccc(S(=O)(=O)N2CCC(N3CCN(Cc4ccccc4)CC3)CC2)cc1	–	–	–	87	–	–
NC1=NC(c2ccccc2)=NC1(NC(=O)c1ccccc1)C(Cl)Cl (stereo not drawn)	·	·	·	·	–	·
CCNc1ccc(C(=O)OC(C(=O)NC(N)=O)C(C)C)cc1[N+](=O)[O-] (stereo not drawn)	–	–	–	–	–	–
NS(=O)(=O)c1ccc(CCNC(=O)CN2CCCCCC2)cc1	–	–	–	–	–	–
CCN1CCC(CNCc2cn(-c3ccc(OC)cc3)nc2-c2ccccc2Cl)C1 (stereo not drawn)	·	–	–	100.5	–	–
CCN(CCO)Cc1csc2ccc(Br)cc12	·	–	–	98.5	–	–
CC1CCCCN1Cc1c(O)ccc2c(=O)c(-c3nc4ccccc4s3)c(N)oc12 (stereo not drawn)	–	–	–	–	–	–
COc1ccccc1/C=C/C1(C(=O)NC2CCCC2)CC(=O)N1c1ccc(C)cc1 (stereo not drawn)	–	–	–	–	–	–
Cc1ccc(S(=O)(=O)NCCC(=O)Nc2nnc(C3CC3)s2)cc1C	–	–	–	–	–	–
COc1ccc(NC(=O)c2ccc(S(=O)(=O)N(C)C)cc2)cc1	–	–	–	–	–	–
OC(COc1ccc(-c2ccccc2)cc1)CN1CCOCC1 (stereo not drawn)	–	–	–	93	–	–
Cc1cc(Cl)c(S(=O)(=O)Nc2cccc(O)c2)cc1OCC(N)=O	–	–	–	53	–	–
COC(=O)c1sccc1-n1cccc1C(=O)C(=O)N1CCOCC1	–	–	–	–	–	–
CC(=O)NC1C(c2nc3ccccc3s2)=C(c2ccccc2)C(=O)N1c1ccc(C)cc1 (stereo not drawn)	–	–	–	97	–	68
C=C(C)C1CC=C(C)/C(=N\NC(=O)CCC(=O)Nc2ccc(C)c(C)c2)C1 (stereo not drawn)	–	·	·	·	–	·
NC1=NS(=O)(=O)NC1c1ccc(Br)cc1 (stereo not drawn)	–	–	–	–	–	–
COc1cccc(CN2CCN(Cc3cc(OC)c(OC)cc3[N+](=O)[O-])CC2)c1	–	–	–	59.8	–	–
COC(=O)c1cn(C(=O)c2ccc(C)cc2C)c2ccccc12	·	–	–	–	–	61
CN(C)CCOc1ccc(C(C)(C)c2ccccc2)cc1	·	–	–	72	–	–
O=C(Nc1nccs1)c1ccc(COc2ccccc2Cl)o1	–	–	–	–	–	–
COCCn1cc(C(=O)c2cc(Br)ccc2O)cc(C#N)c1=O	–	–	–	–	–	–
COC(=O)c1c(C(=O)OC)c(-c2cccc(Cl)c2)n2c1CS(=O)C2 (stereo not drawn)	–	–	–	–	–	–
CCOC(=O)c1c(NC(=S)Nc2ccccc2)sc(C)c1C	–	–	–	–	–	–
SMILES	Rad51 HR inh	PMI activator	PMI act satM6P	Lmaj promast	m-calpain inh	WT yeast gro inh
O=C(c1cc2sccc2n1Cc1ccccc1)N1CCc2ccccc21	–	–	–	–	–	–
CCNC(=O)CN1C(=O)NC2(CCCCCC2)C1=O	–	–	–	–	–	–
O=C(CSc1nc(-c2ccco2)cc(C(F)(F)F)n1)NCCN1CCOCC1	–	–	–	–	–	–
Cc1cc(N/N=C/c2ccncc2)nc2ccccc12	–	–	–	73	–	–
Cc1ccc(C(C(=O)NC(C)(C)C)N(Cc2cccnc2)C(=O)C(=O)NC2CCCCC2)o1 (stereo not drawn)	–	–	–	–	–	–
CCC(C)NCCOCCOc1ccccc1-c1ccccc1 (stereo not drawn)	–	–	–	85	–	–
Cc1cccc(Oc2nc(CN3CCOCC3)nc3sc4c(c23)CCCC4)c1	–	–	–	99	–	–
CCOC(=O)N1CCN(CC(=O)Nc2sc(CC)cc2C(=O)c2ccc(OC)cc2)CC1	–	·	·	·	–	·
Cc1ccc2nc(NC(=O)CCNS(=O)(=O)c3cccs3)sc2c1	–	–	–	–	–	–
CCOC(=O)c1sc(-n2[nH]c(C)cc2=O)nc1C	–	–	2.4	–	–	–
CC(C)C(=O)NC(=S)Nc1ccc(S(=O)(=O)N(C)Cc2ccccc2)cc1	–	–	–	–	–	58.5
CCc1nnc(NC(=O)C2CC(=O)N(Cc3ccccc3)C2)s1 (stereo not drawn)	–	–	–	–	–	–
CC(C)(C)NC(=O)NCC1CCCC1NC(=O)NC(C)(C)C (stereo not drawn)	·	·	·	·	–	·
CN1CC(=O)N(CC(=O)Nc2cccc(S(=O)(=O)N3CCOCC3)c2)C1=O	–	–	–	–	–	–
CCn1ccnc1CN(C)Cc1cn(-c2cccc(C)c2)nc1-c1cccc(F)c1	–	–	–	99	–	–
CN1/C(=C\C=C(/C#N)C(=O)Nc2ccc(Cl)cc2)C(C)(C)c2ccccc21	–	–	–	87.5	–	–
Cc1cc(C)c(S(=O)(=O)Nc2ccc(O)cc2)cc1C	–	–	–	–	–	–
Cc1cc(C)c2cccc(N)c2n1	–	–	–	–	–	–
O=C(C1CCN(S(=O)(=O)c2cccs2)CC1)N(c1ccccn1)C1CCCCC1	–	–	–	–	–	–
O=C(COC(=O)CCc1nc2ccccc2n1-c1ccccc1)Nc1ccc(N2CCCCC2)cc1	–	–	–	–	–	–
Cc1sc2ncnc(N/N=C/c3ccccc3O)c2c1C	–	–	–	100	–	–
Cn1ccnc1C1CCCCN1Cc1nc(Cc2cccc(C(F)(F)F)c2)no1 (stereo not drawn)	·	–	–	66	–	–
CCCOc1ccc(-c2nc(OCC)c3ccccc3n2)cc1	–	–	–	–	–	60
Cc1cccc(C(=O)NC(=S)Nc2ccc(S(=O)(=O)N(C)c3ccccc3)cc2)c1	·	–	–	100.0	–	–
CCC1(C)Cc2c(sc3nc(NN)n(C)c(=O)c23)CO1 (stereo not drawn)	–	–	–	95	–	–
CCOC(=O)c1cc(-c2ccc(OC)cc2)nc2c1c(C)nn2CCC(N)=S	–	–	–	–	–	–
CNc1cc(-n2nc(C)cc2-c2ccccc2)ncn1	–	–	–	–	–	–
CN(C)c1nn(C(=O)Nc2cccc(C(F)(F)F)c2)cc1-c1ccccc1	–	–	–	–	–	63
CCSC1=C(C#N)C(c2ccc(Cl)cc2)C2=C(CCCC2=O)N1 (stereo not drawn)	–	–	–	95	–	–
